Assay results from paper PMC8546901 (Chembiochem : a European journal of chemical biology, 2021).
Numbering of substitutions follows the chain as printed.

Legend:
RGS17-RH [1] = molecular target: T1, RGS17-RH (Homo sapiens, UniProt Q9UGC6); experiment: DACM cysteine labeling of RGS17-RH after pre-incubation; type: biochemical; conditions: 10-fold molar excess compound (20 μM) over 2 μM RGS17-RH, 30 min pre-incubation
T1 sequence (Q9UGC6 72-206): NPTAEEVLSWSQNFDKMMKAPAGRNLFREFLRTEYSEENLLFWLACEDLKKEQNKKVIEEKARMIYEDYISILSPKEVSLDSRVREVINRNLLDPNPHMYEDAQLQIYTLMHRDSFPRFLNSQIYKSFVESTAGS
In short: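 RGS17-RH, or buffer alone, was pre-incubated 30 min at ambient temperature with compound (final 2 μM protein, 20 μM compound; NEM as comparator). The buffer was 20 mM K₂HPO₄, 100 mM NaCl, 2 mM NaN₃, pH 7.6. DACM was then added, and fluorescence (ex 385/em 440 nm) was read for 1,000 s. Slopes were normalised to no-protein (0%) and protein without compound (100%). Mean of n=3 ± S.D.; one-way ANOVA.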

RGS17-RH [2] = molecular target: T1, RGS17-RH; experiment: Differential scanning fluorimetry; type: binding; conditions: 1 mM fragment, 10 μM RGS17-RH
In short: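 10 μM RGS17-RH was incubated 30 min at ambient temperature with 1 mM fragment or DMSO control. 2X Sypro Orange was then added, and fluorescence was recorded from 20 to 80 °C. Tm was calculated from the melt curves. Mean of n=3 ± S.E.M.; one-way ANOVA with multiple comparisons.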

RGS17-RH C117S = molecular target: T2, RGS17-RH C117S (Homo sapiens, UniProt Q9UGC6, C117S); experiment: 1H-15N HSQC NMR binding to RGS17-RH C117S mutant; conditions: 1H-15N HSQC with RGS17-RH C117S mutant
T2 sequence (Q9UGC6 72-206 C117S): T1 sequence (Q9UGC6 72-206) with C46S
In short: (§1)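 ¹⁵N-labelled RH domains (wild-type RGS4, or RGS17 with the C117S point mutation) were expressed in E. coli BL21-CodonPlus(DE3)-RIPL in M9 medium with 1 g/L ¹⁵NH₄Cl. The His₆ tag was removed with TEV protease, and protein was purified by Ni-IMAC and size exclusion. ¹H-¹⁵N HSQC spectra were recorded with fragment at 1 mM in 1% DMSO and overlaid on 1% DMSO control spectra.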

RGS17-RH [3] = molecular target: T1, RGS17-RH; experiment: 1H-15N HSQC NMR fragment titration, chemical shift perturbation KD; type: binding; conditions: calculated from KD and number of heavy atoms
In short: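 100 μM ¹⁵N-RGS17-RH was titrated with fragment from 100 μM up to its solubility limit (generally 2–10 mM) in phosphate buffer, pH 7.6, and ¹H-¹⁵N HSQC spectra were recorded. CSP was taken as the distance between control and treated peak centres. Per-residue KD came from a quadratic binding fit and was averaged over residues. LE = (−2.3039·R·T/HA)·log(KD).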

RGS4-RH = molecular target: T3, RGS4-RH (Homo sapiens, UniProt P49798); experiment: 1H-15N HSQC NMR binding to RGS4-RH; conditions: 1H-15N HSQC with RGS4-RH
T3 sequence (P49798 51-179): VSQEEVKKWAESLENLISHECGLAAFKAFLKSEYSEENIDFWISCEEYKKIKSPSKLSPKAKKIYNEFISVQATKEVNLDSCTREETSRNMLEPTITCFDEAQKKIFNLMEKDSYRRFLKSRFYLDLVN
In short: as §1

[4] = molecular target: T4, RGS17-RH GAP activity towards Gαi1 (R178M, A326S) (Homo sapiens, UniProt Q9UGC6); experiment: Malachite green GAP activity assay; type: biochemical; conditions: 1 mM fragment, 4.5 μM RGS17-RH
T4 sequence (Q9UGC6 72-206): T1 sequence (Q9UGC6 72-206)
In short: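 Free phosphate from GTP hydrolysis was detected colorimetrically with malachite green. Final concentrations were 300 μM GTP, 4.5 μM tag-free RGS17-RH and 1 mM fragment. Mean of n=3 independent experiments ± SEM.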

| SMILES | RGS C117S Binding (RGS17-RH C117S) | L.E. (ligand efficiency) (RGS17-RH [3]) | RGS4 Binding (RGS4-RH) | effect on melting temperature of RGS17-RH (in words) (RGS17-RH [2]) | other results |
| --- | --- | --- | --- | --- | --- |
| CCN1C(=O)C=CC1=O [N-ethyl maleimide (NEM), N-ethyl maleimide, reference compound] | – | – | – | – | DACM labeling of RGS17-RH after pre-incubation (RGS17-RH [1]): decreased DACM labeling |
| OCCCCn1cnc2cc(Cl)c(Cl)cc21 [Fragment 6] | Yes | 0.25 | Yes | not statistically significant | inhibition of RGS17-RH GAP activity (in words) ([4]; one-way ANOVA): lack of appreciable RGS17-RH GAP inhibition |

More lines, main results first:

| RGS C117S Binding (RGS17-RH C117S) | L.E. (ligand efficiency) (RGS17-RH [3]) | RGS4 Binding (RGS4-RH) | SMILES | effect on melting temperature of RGS17-RH (in words) (RGS17-RH [2]) | other results |
| --- | --- | --- | --- | --- | --- |
| Yes | 0.31 | Yes | Oc1ccc(Sc2ccc(O)cc2)cc1 [Fragment 4] | melting temperature could not be accurately determined | inhibition of RGS17-RH GAP activity ([4]; 300 μM GTP): ~20% |
| – | 0.23 | – | CSc1cc(-c2ccc(F)cc2)[nH]n1 [Fragment 5] | – | RGS C117S Binding (RGS17-RH C117S; listed as 5): No; RGS C117S Binding (RGS17-RH C117S; listed as fragment 5): did not bind; RGS4 Binding (RGS4-RH; listed as 5): No; RGS4 Binding (RGS4-RH; listed as fragment 5): did not bind |
| Yes | 0.25 | Yes | OCCCCCOc1ccc(Cl)cc1 [Fragment 7] | – | – |
